Reference: ChEMBL document CHEMBL1136968, “Structurally simple inhibitors of lanosterol 14alpha-demethylase are efficacious in a rodent model of acute Chagas disease” (J Med Chem, 2009)
Activity calls are given as the source filed them. The rule behind the calls is not given here.

Experiments:
[1] = Terminal half life in mouse; type: ADME, organism-based; settings: in vivo, read-out: beta t1/2 (converted)
[2] = Terminal half life in rat; type: ADME, organism-based; settings: in vivo, read-out: beta t1/2 (converted)
Trypanosoma cruzi [3] = test: (§1) Antitrypanosomal activity against Trypanosoma cruzi Tulahuen infected BALB/c mouse model of acute Chagas disease assessed as parasitemia burden in blood at 20 mg/kg, po administered twice daily 7 days after parasite infection for 21 days measured 100 days postinfection by PCR assay relative to untreated control; type: functional, organism-based; design: dose 20 mg/kg
Outline: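 Female BALB/c mice (7–8 wk) infected s.c. with 1 × 10^4 Tulahuen trypomastigotes; blood parasites seen by day 7. Groups of 6 dosed by oral gavage twice daily, days 7–27, in 20% (w/v) hydroxypropyl beta-cyclodextrin vehicle. Vehicle group as control. Mice sacrificed at day 100; 200 µL whole blood tested by PCR for T. cruzi; scored as positive mice per group.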

[4] = AUC (0 to 5 hrs) in Trypanosoma cruzi infected BALB/c mouse model of acute Chagas disease at 50 mg/kg, po administered as single dose; type: ADME, organism-based; design: dose 50 mg/kg, route oral; settings: in vivo
Outline: (§2)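 BALB/c females, 7–8 weeks, ~20 g, groups of three; single oral gavage at 50 mg/kg, given as a 10 mg/ml suspension in 20% (w/v) hydroxypropyl beta-cyclodextrin, 100 µL. Tail blood (40 µL) taken at timed intervals into heparinized capillaries. Plasma was separated, frozen and analysed later. Sampling ran to 5 hr. Values are averages from 3 mice.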

Trypanosoma cruzi [5] = test: Antitrypanosomal activity against Trypanosoma cruzi Tulahuen amastigotes in mouse 3T3 cells by beta-galactosidase reporter gene assay; type: functional, organism-based; settings: NIH3T3
Outline: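 Tulahuen strain (TCII lineage) grown as intracellular amastigotes in murine 3T3 fibroblasts in 96-well plates. EC50 determined from triplicate screens. Standard errors within assays stayed below 15%.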

[6] = Cmax in Trypanosoma cruzi infected BALB/c mouse model of acute Chagas disease at 50 mg/kg, po administered as single dose; type: ADME, organism-based; design: dose 50 mg/kg, route oral; settings: in vivo; outline: as §2
[7] = Toxicity against mouse 3T3 cells by resazurin assay; type: cell-based; settings: NIH3T3 cells
Outline: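 Murine 3T3 fibroblasts screened separately from the parasites. Host-cell growth was quantified by resazurin read-out and EC50 determined.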

[8] = Tmax in Trypanosoma cruzi infected BALB/c mouse model of acute Chagas disease at 50 mg/kg, po administered as single dose; type: ADME, organism-based; design: dose 50 mg/kg, route oral; settings: in vivo; outline: as §2
Mus musculus [9] = test: Toxicity in Trypanosoma cruzi Tulahuen infected BALB/c mouse model of acute Chagas disease assessed as incidence of side effects at 50 mg/kg, po administered twice daily 7 days after parasite infection for 21 days; type: organism-based; design: dose 50 mg/kg, route oral; settings: in vivo
Outline: (§3)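 BALB/c females, 7–8 weeks, infected subcutaneously with 1 × 10^4 Tulahuen trypomastigotes; all were parasitemic by day 7. Groups of 6 were dosed by oral gavage twice daily on days 7–27 in 20% (w/v) hydroxypropyl beta-cyclodextrin, 100 µL per dose; vehicle group as control. Parasitemia was counted in 5 µL tail blood over 50 high-power fields through day 97. At day 100, 200 µL whole blood was tested by PCR.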

Mus musculus [10] = test: Toxicity in Trypanosoma cruzi Tulahuen infected BALB/c mouse model of acute Chagas disease assessed as mouse survival at 50 mg/kg, po administered twice daily 7 days after parasite infection for 21 days measured 100 days postinfection; type: organism-based; design: dose 50 mg/kg, route oral; settings: in vivo, 2400 h
Outline: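 Subcutaneous infection of female BALB/c mice (7–8 wk) with 1 × 10^4 Tulahuen trypomastigotes. Groups of 6 given oral gavage twice daily, days 7–27, in 20% (w/v) hydroxypropyl beta-cyclodextrin. Parasitemia followed by counting 50 high-power fields of 5 µL tail blood through day 97. Pre-morbid mice euthanized; survival and side effects recorded to termination at day 100.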

[11] = target: Sterol 14-alpha demethylase (Trypanosoma cruzi (strain CL Brener), UniProt Q7Z1V1); test: Binding affinity to Trypanosoma cruzi lanosterol 14-alpha-demethylase expressed in Escherichia coli assessed as equilibrium dissociation constant for enzyme-inhibitor complex by difference spectroscopy
[12] = target: Sterol 14-alpha demethylase (Trypanosoma cruzi (strain CL Brener)) (UniProt Q7Z1V1); test: Binding affinity to Trypanosoma cruzi lanosterol 14-alpha-demethylase expressed in Escherichia coli assessed as enzyme spectral change by difference spectroscopy
Trypanosoma cruzi [13] = test: as §1, with “50” for “20”; type: functional, organism-based; design: dose 50 mg/kg; outline: as §3
[14] = Plasma concentration in mouse at 30 mg/kg, po after 1 hr; type: ADME, organism-based; design: dose 30 mg/kg, route oral
[15] = Half life in mouse at 30 mg/kg, po; type: ADME, organism-based; design: dose 30 mg/kg, route oral; settings: in vivo
Trypanosoma cruzi [16] = test: Antitrypanosomal activity against Trypanosoma cruzi infected mouse model of acute Chagas disease assessed as parasitemia burden in blood at 50 mg/kg, po administered twice daily for 14 days relative to untreated control; type: functional

Sequence of Sterol 14-alpha demethylase (Trypanosoma cruzi (strain CL Brener)) (Q7Z1V1 whole entry, looked up): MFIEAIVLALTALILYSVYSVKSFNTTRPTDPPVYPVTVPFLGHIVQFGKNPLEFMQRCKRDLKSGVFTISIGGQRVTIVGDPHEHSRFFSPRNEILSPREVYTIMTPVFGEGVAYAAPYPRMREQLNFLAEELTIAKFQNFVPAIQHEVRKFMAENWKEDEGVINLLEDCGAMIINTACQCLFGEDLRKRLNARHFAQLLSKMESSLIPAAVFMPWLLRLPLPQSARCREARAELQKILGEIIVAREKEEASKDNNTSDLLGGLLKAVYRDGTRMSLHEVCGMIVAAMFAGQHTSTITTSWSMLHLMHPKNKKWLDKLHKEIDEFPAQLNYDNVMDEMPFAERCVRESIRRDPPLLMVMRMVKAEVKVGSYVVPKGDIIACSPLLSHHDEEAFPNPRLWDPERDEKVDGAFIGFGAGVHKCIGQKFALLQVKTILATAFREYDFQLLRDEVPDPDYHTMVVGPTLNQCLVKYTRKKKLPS
Sequence of Sterol 14-alpha demethylase (Q7Z1V1 whole entry): as the sequence (Q7Z1V1 whole entry, looked up) above

Row | Compound | half-life [1] [h] | half-life [2] [h] | Activity (Trypanosoma cruzi [3]) | AUC(0-t) at 4 h [4] [ng·h/mL] | EC50 (Trypanosoma cruzi [5]) [nM] | Cmax [6] [ng/mL] | EC50 [7] [nM] | Tmax [8] [h] | Activity (Mus musculus [9]) | Activity (Mus musculus [10]) | Kd [11] [nM] | Activity [12] | Activity (Trypanosoma cruzi [13]) | concentration at 1 h [14] [µM] | half-life [15] [h] | Activity (Trypanosoma cruzi [16]) [%]
1 | CC[C@@H]([C@H](C)O)n1ncn(-c2ccc(N3CCN(c4ccc(OC[C@@H]5CO[C@@](Cn6cncn6)(c6ccc(F)cc6F)C5)cc4)CC3)cc2)c1=O [POSACONAZOLE] | 7 | 7 | Active | – | – | – | – | – | – | – | – | – | – | – | – | –
2 | Nc1cc(-c2ccccc2)ccc1Cn1cncc1CNc1ccc(-c2nc3ccccc3s2)c(-c2ccccc2)c1 | – | – | Active | 28700 | 0.4 | 7200 | > 1000 | 1.7 | Non-toxic | Non-toxic | < 2200 | Active | – | – | – | –
3 | Nc1cc(-c2ccccc2)ccc1Cn1cncc1CNc1ccc(Cl)c(-c2ccccc2)c1 | – | – | – | 6300 | 1.2 | 2400 | > 1000 | 0.8 | Non-toxic | Non-toxic | < 2200 | Active | inactive | – | – | –
4 | c1ccc(-c2ccc(Cn3cncc3CNc3ccc(-c4nc5ccccc5s4)c(-c4ccccc4)c3)cc2)cc1 | – | – | – | – | 7 | – | > 1000 | – | – | – | – | – | – | 16 | 4 | 1
